Measurements from ChEMBL document CHEMBL1124947, “Cationic antiprotozoal drugs. Trypanocidal activity of 2-(4'-formylphenyl)imidazo[1,2-a]pyridinium guanylhydrazones and related derivatives of quaternary heteroaromatic compounds” (J Med Chem, 1990).

What was measured:
Type in all cases: functional
[1] = tested on: Mus musculus; test: Trypanocidal Activity at I.C.E. value 0.87 when administered subcutaneously.
In short: (§1)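 Mice, in groups of five per dose, were given a standard inoculum of blood-stage T. rhodesiense that is lethal to all untreated controls, then dosed subcutaneously. Usually 11 dose levels were used (2^n × 0.42 mg/kg).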

[2] = tested on: Trypanosoma brucei rhodesiense; test: In Vitro measurement of inhibition of thymidine uptake in cell culture of Trypanosoma rhodesiense; details: read-out: ID50 (the source's name)
In short: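 Parasites harvested from infected rats and incubated 3 h across a drug concentration series, usually 0.1–100 µg/mL. Incorporation of radiolabeled thymidine measured. ID50 is the concentration (µg/mL) producing 50% inhibition.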

[3] = tested on: Mus musculus; test: Trypanocidal Activity at I.C.E. value 0.55 when administered perorally.
[4] = tested on: Trypanosoma brucei rhodesiense; test: In Vitro measurement of inhibition of leucine uptake in cell culture of Trypanosoma rhodesiense; details: read-out: ID50 (the source's name)
In short: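 Trypanosomes harvested from infected rats, cultured 3 h with several concentrations of drug, usually 0.1–100 µg/mL. Radiolabeled L-leucine uptake measured. ID50 is the concentration in µg/mL giving 50% inhibition of incorporation.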

[5] = tested on: Mus musculus; test: Trypanocidal Activity at I.C.E. value 0.34 when administered subcutaneously.
In short: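 Blood-stage T. rhodesiense infection came from a standard inoculum lethal to all untreated mice. Drug was given by subcutaneous injection to groups of five mice. Survival beyond 30 days counted as cure. […] Sub-curative doses scored 0, and data were normalized at each dose.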

[6] = tested on: Mus musculus; test: Trypanocidal Activity at I.C.E. value >0.3 when administered perorally.
[7] = tested on: Mus musculus; test: Trypanocidal Activity at I.C.E. value 0.85 when administered subcutaneously.; in short: as §1
[8] = tested on: Mus musculus; test: Trypanocidal Activity at I.C.E. value 0.59 when administered perorally.
[9] = tested on: Mus musculus; test: Trypanocidal Activity at I.C.E. value 0.89 when administered subcutaneously.; in short: as §1
[10] = tested on: Mus musculus; test: Trypanocidal Activity at I.C.E. value 0.19 when administered perorally.
[11] = tested on: Mus musculus; test: Trypanocidal Activity at I.C.E. value 0.64 when administered subcutaneously.; in short: as §1

**Q.** What does the source list for `COc1ccc2n(c1)cc(-c1ccc(/C=N/NC(=N)N)cc1)[n+]2C.Cc1ccc(S(=O)(=O)O)cc1.Cc1ccc(S(=O)(=O)[O-])cc1`?
**A.** CD50 [1]: 0.4 mg/kg; IC50 [2]: 5.9 µg/mL; CD50 [3]: 6.6 mg/kg; IC50 [4]: 4.3 µg/mL

**Q.** `Br.CC/N=C(\NCC)N/N=C/C=C/c1ccc(-c2cn3ccccc3[n+]2C)cc1.[Br-]` was tested. Which CD50 [5] did it give?
**A.** The CD50 was 13 mg/kg.

**Q.** And the CD50 [6]?
**A.** The CD50 was 53 mg/kg.

**Q.** How did the CD50 [7] turn out when `C[n+]1c(-c2ccc(/C=N/NC(=N)NO)cc2)cn2ccccc21.Cc1ccc(S(=O)(=O)O)cc1.Cc1ccc(S(=O)(=O)[O-])cc1` was run?
**A.** The CD50 was 0.8 mg/kg.

**Q.** What about the CD50 [8] of the same compound?
**A.** The CD50 was 6.6 mg/kg.

**Q.** `C[n+]1c(/C=C/c2ccc(/C=N/NC(=N)N)cc2)cn2ccccc21.Cc1ccc(S(=O)(=O)O)cc1.Cc1ccc(S(=O)(=O)[O-])cc1` was tested. Which CD50 [9] did it give?
**A.** Its CD50 is 0.1 mg/kg.

**Q.** And the IC50 [2]?
**A.** The IC50 was 2.7 µg/mL.

**Q.** What about the IC50 [4] of the same compound?
**A.** The IC50 was 9.3 µg/mL.

**Q.** `Br.C[n+]1c(COc2ccc(/C=N/NC3=NCCCN3)cc2)cn2cc(C(F)(F)F)ccc21.[Br-]` was tested. Which IC50 [2] did it give?
**A.** Its IC50 is 0.4 µg/mL.

**Q.** And the CD50 [10]?
**A.** The CD50 was 106 mg/kg.

**Q.** What about the CD50 [11] of the same compound?
**A.** Its CD50 is 1.6 mg/kg.

**Q.** What about the IC50 [4] of the same compound?
**A.** The IC50 was 0.5 µg/mL.
